Source: ChEMBL document CHEMBL4765234 (J Med Chem, 2016)
Activity calls are given as the source filed them. The rule behind the calls is not given here.

How the values were obtained:
[1] = target: Free fatty acid receptor 1 (Rattus norvegicus) (UniProt Q8K3T4); assay: Agonist activity at Prolink-tagged rat GPR40 fused with EA-tagged beta-arrestin expressed in human U2OS cells assessed as induction of beta-arrestin recruitment measured after 90 mins by beta-galactosidase based PathHunter assay relative to control; assay type: cell-based; conditions: filed as agonist
Sequence of Free fatty acid receptor 1 (Rattus norvegicus) (Q8K3T4 whole entry, the tested form may be a part): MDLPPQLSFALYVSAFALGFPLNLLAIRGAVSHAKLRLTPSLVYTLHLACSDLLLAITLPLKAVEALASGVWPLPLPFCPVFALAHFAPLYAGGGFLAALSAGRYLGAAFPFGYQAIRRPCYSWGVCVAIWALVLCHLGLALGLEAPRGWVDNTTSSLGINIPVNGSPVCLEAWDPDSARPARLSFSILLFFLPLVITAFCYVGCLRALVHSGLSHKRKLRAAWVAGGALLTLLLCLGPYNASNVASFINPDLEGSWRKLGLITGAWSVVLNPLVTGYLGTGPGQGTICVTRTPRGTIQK
Method in brief: (§1)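 PathHunter β-gal complementation. Cells were incubated overnight at 5000/well in medium with 1% heat-inactivated FBS. Compound was added as a 20-point 2-fold series from a top final of 100 μM (1% DMSO) for 90 min at 37 °C, followed by detection reagents and chemiluminescence read after 1 h at rt.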

[2] = target: T1, Peroxisome proliferator-activated receptor delta (Homo sapiens) (UniProt Q03181); assay: Displacement of [3H]-[…] from PPARdelta (unknown origin) expressed in baculovirus infected Sf9 insect cells upto 30 uM measured after 10 hrs by microbeta scintillation counting analysis; conditions: dose microM <=30, time 10.0 hrs
T1 sequence (whole entry): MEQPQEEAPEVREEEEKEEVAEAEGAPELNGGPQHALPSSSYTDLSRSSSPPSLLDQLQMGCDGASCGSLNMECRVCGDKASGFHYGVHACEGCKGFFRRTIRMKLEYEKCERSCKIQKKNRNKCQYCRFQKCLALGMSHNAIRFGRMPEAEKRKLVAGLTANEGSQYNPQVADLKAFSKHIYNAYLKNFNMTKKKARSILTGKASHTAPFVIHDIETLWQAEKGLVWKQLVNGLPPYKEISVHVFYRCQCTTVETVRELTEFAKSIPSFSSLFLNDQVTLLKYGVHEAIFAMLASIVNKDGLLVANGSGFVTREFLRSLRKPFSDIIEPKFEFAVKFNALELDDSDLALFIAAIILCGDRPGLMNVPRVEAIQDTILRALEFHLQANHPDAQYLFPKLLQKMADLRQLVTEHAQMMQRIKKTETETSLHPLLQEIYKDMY
Method in brief: (§2)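 Scintillation proximity assay. Sf9 lysates with baculovirus-expressed PPARα (0.3 μg), PPARδ (0.5 μg) or PPARγ (1.25 μg), each with RXRα, were bound via biotinylated DR2 oligo (0.126 nM) to streptavidin yttrium silicate beads. Buffer was HEPES pH 7.8 with KCl, MgCl2, DTT, CHAPS, 14% glycerol and salmon sperm DNA. A 3H reference agonist ligand was used, with 11 compound concentrations, for 10 h. Nonspecific binding was defined with 10000 nM unlabeled reference. Ki was derived from IC50.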

[3] = target: Free fatty acid receptor 1 (Mus musculus) (UniProt Q76JU9); assay: Agonist activity at Prolink-tagged mouse GPR40 fused with EA-tagged beta-arrestin expressed in human U2OS cells assessed as induction of beta-arrestin recruitment measured after 90 mins by beta-galactosidase based PathHunter assay relative to control; assay type: cell-based; conditions: filed as agonist; method in brief: as §1
Sequence of Free fatty acid receptor 1 (Mus musculus) (Q76JU9 whole entry, the tested form may be a part): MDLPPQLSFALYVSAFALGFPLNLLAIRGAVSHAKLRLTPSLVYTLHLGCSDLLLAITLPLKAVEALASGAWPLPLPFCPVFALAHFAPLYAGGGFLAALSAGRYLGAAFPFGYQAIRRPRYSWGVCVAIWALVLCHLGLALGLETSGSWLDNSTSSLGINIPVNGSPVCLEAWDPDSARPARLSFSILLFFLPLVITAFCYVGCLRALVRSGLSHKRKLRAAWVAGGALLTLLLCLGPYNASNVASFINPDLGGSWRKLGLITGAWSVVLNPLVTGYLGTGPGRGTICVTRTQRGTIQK

[4] = target: T2, Free fatty acid receptor 1 (Homo sapiens, UniProt O14842); assay: Agonist activity at human recombinant full-length Prolink-tagged GPR40 fused with EA-tagged beta-arrestin expressed in human HEK293 cells assessed as induction of beta-arrestin recruitment measured after 90 mins by beta-galactosidase based PathHunter assay relative to control; assay type: cell-based; conditions: filed as agonist; method in brief: as §1
T2 sequence (O14842 whole entry, the tested form may be a part): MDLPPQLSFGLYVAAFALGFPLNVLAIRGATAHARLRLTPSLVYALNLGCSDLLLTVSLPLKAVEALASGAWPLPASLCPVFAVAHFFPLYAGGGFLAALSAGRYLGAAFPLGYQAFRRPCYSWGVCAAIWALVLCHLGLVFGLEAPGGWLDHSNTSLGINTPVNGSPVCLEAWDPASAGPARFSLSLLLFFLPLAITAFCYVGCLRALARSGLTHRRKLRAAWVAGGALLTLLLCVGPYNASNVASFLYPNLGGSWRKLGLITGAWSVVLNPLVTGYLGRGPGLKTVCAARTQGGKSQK

[5] = target: T3, Peroxisome proliferator-activated receptor alpha (Homo sapiens) (UniProt Q07869); assay: Displacement of [3H]-[…] from PPARalpha (unknown origin) expressed in baculovirus infected Sf9 insect cells upto 30 uM measured after 10 hrs by microbeta scintillation counting analysis; conditions: dose microM <=30, time 10.0 hrs; method in brief: as §2
T3 sequence (whole entry): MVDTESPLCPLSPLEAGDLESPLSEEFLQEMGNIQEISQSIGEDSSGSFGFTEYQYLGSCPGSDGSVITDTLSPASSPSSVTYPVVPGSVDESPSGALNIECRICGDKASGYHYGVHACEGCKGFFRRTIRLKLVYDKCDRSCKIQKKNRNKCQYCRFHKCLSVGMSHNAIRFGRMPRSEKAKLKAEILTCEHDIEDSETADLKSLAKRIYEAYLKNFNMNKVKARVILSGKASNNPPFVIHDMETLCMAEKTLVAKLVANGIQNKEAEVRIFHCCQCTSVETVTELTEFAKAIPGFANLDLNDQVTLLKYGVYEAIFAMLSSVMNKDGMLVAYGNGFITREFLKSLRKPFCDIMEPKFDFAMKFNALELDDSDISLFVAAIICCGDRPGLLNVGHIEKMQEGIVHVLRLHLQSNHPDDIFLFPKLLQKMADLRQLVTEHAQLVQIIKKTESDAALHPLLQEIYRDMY

[6] = target: T2, Free fatty acid receptor 1; assay: Agonist activity at human recombinant full-length Prolink-tagged GPR40 fused with EA-tagged beta-arrestin expressed in human HEK293 cells assessed as induction of beta-arrestin recruitment measured after 90 mins by beta-galactosidase based PathHunter assay; assay type: cell-based; method in brief: as §1
[7] = target: Free fatty acid receptor 1 (Rattus norvegicus, UniProt Q8K3T4); assay: Agonist activity at Prolink-tagged rat GPR40 fused with EA-tagged beta-arrestin expressed in human U2OS cells assessed as induction of beta-arrestin recruitment measured after 90 mins by beta-galactosidase based PathHunter assay; assay type: cell-based; method in brief: as §1
Sequence of Free fatty acid receptor 1 (Rattus norvegicus, UniProt Q8K3T4) (Q8K3T4 whole entry, the tested form may be a part): as the sequence (Q8K3T4 whole entry, the tested form may be a part) above

[8] = target: T2, Free fatty acid receptor 1; assay: Agonist activity at human recombinant full length GPR40 overexpressed in human HEK293 cells assessed as increase in intracellular calcium level measured over 3 mins by calcium 4 dye based FLIPR assay; assay type: functional, cell-based
Method in brief: (§3)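 HEK293 cells overexpressing hGPR40 (25K/well) were cultured overnight in DMEM/F12 with 0.2% FBS and geneticin. Compound was tested at 40 μM–0.1 nM final (20-point, 1% DMSO), and FLIPR fluorescence was read over 3 min.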

[9] = target: T2, Free fatty acid receptor 1; assay: Agonist activity at human recombinant full length GPR40 overexpressed in human HEK293 cells assessed as increase in inositol phosphate accumulation in presence of terbium cryptate-labeled anti IP1/d2-labelled IP1 measured after 120 mins by HTRF assay relative to AMG837; assay type: functional, cell-based; conditions: filed as agonist
Method in brief: (§4)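 HEK293 hGPR40 cells (20K/well) were cultured overnight, washed, and held in IP1 stimulation buffer. IP-1 was measured by competitive HTRF immunoassay with terbium cryptate anti-IP1 mAb and d2-labelled IP1.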

[10] = target: T2, Free fatty acid receptor 1; assay: Agonist activity at human recombinant full length GPR40 overexpressed in human HEK293 cells assessed as increase in intracellular calcium level measured over 3 mins by calcium 4 dye based FLIPR assay relative to 100 uM linoleic acid; assay type: functional, cell-based; conditions: filed as agonist; method in brief: as §3
[11] = Protein binding in plasma (unknown origin) by equilibrium dialysis method; assay type: ADME, cell-free; conditions: human, read-out: PPB
Method in brief: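 Plasma protein binding measured by equilibrium dialysis.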

[12] = target: Free fatty acid receptor 1 (Mus musculus, UniProt Q76JU9); assay: Agonist activity at Prolink-tagged mouse GPR40 fused with EA-tagged beta-arrestin expressed in human U2OS cells assessed as induction of beta-arrestin recruitment measured after 90 mins by beta-galactosidase based PathHunter assay; assay type: cell-based; method in brief: as §1
Sequence of Free fatty acid receptor 1 (Mus musculus, UniProt Q76JU9) (Q76JU9 whole entry, the tested form may be a part): as the sequence (Q76JU9 whole entry, the tested form may be a part) above

[13] = target: T2, Free fatty acid receptor 1; assay: Agonist activity at human recombinant full length GPR40 overexpressed in human HEK293 cells assessed as increase in inositol phosphate accumulation in presence of terbium cryptate-labeled anti IP1/d2-labelled IP1 measured after 120 mins by HTRF assay; assay type: functional, cell-based; method in brief: as §4
[14] = target: T4, Peroxisome proliferator-activated receptor gamma (Homo sapiens) (UniProt P37231); assay: Displacement of [3H]-[…] from PPARgamma (unknown origin) expressed in baculovirus infected Sf9 insect cells upto 30 uM measured after 10 hrs by microbeta scintillation counting analysis; conditions: dose microM <=30, time 10.0 hrs; method in brief: as §2
T4 sequence (whole entry): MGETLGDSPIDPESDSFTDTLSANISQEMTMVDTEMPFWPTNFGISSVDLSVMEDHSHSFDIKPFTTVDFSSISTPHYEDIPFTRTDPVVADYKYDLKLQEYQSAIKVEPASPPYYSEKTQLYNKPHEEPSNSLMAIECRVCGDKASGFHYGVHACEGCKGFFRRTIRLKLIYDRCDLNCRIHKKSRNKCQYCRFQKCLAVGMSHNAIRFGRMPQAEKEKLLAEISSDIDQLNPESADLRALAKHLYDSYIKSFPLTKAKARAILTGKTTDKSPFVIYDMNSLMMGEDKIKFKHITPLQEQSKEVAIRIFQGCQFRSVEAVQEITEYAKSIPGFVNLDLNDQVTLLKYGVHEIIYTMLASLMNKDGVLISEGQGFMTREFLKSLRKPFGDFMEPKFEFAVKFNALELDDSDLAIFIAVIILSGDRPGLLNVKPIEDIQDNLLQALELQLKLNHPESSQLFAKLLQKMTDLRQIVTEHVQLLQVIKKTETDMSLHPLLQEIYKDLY

[15] = target: T2, Free fatty acid receptor 1; assay: Displacement of [3H]-TAK-875 from human recombinant full-length GPR40 expressed in human HEK293 cell membrane incubated for 2 hrs by solid scintillation counting method; assay type: cell membranes

SMILES	Emax [1] [%]	Activity [2]	Emax [3] [%]	Emax [4] [%]	Activity [5]	EC50 [6] [nM]	EC50 [7] [nM]	EC50 [8] [nM]	Emax [9] [%]	Emax [10] [%]	fraction unbound [11]	EC50 [12] [nM]	EC50 [13] [nM]	Activity [14]	Ki [15] [nM]
CC#C[C@@H](CC(=O)O)c1ccc(OCc2sc(CN3CCC4(C=Cc5ccccc54)CC3)nc2C)cc1	73	inactive	97	100	inactive	520	100	17	97	53	< 0.01	18	72	inactive	100
CC#C[C@@H](CC(=O)O)c1ccc(OCc2nc(C)c(CN3CCC4(C=Cc5ccccc54)CC3)s2)cc1	112	inactive	118	114	inactive	58	17	11	112	62	< 0.01	3.8	10	inactive	59
CC#C[C@H](CC(=O)O)c1ccc(OCc2ccc(CN3CCC4(C=Cc5ccccc54)CC3)cc2)cc1F	112	inactive	113	102	inactive	680	420	440	160	61	< 0.01	120	190	inactive	410
CC#C[C@@H](CC(=O)O)c1ccc(OCc2ncc(CN3CCC4(C=Cc5ccccc54)CC3)s2)cc1	109	inactive	115	117	inactive	84	23	2.8	129	63	< 0.01	7.2	12	inactive	130
CC#C[C@@H](CC(=O)O)c1ccc(OCc2ccc(CN3CCC4(C=Cc5ccccc54)CC3)o2)cc1	117	inactive	121	121	inactive	62	4.2	1.6	127	59	< 0.01	2.1	22	inactive	20
CC#C[C@@H](CC(=O)O)c1ccc(OCc2ccc(CN3CCC4(C=Cc5ccccc54)CC3)c(F)c2)cc1	145	inactive	148	135	inactive	9.3	1.3	17	210	51	< 0.01	1.2	2.3	inactive	4
CC#C[C@@H](CC(=O)O)c1ccc(OCc2ccc(CN3CCC4(CC3)CN(C(C)C)c3ccccc34)cc2)cc1	139	inactive	143	133	inactive	8.2	2.1	24	343	46	< 0.01	1.2	11	inactive	4.1
